Data taken from ChEMBL document CHEMBL1121553, “Substituted 6,7-dihydroimidazo[1,2-a]purin-9(4H)-ones” (J Med Chem, 1980).
Values after ≈ are worked out from the molar mass of the structure shown. Active and inactive are the calls of the source. No cut-off for these calls is given here.

What was measured:
Cavia porcellus [1] = species: Cavia porcellus; assay: In vitro bronchodilator activity in isolated guinea pig tracheal spiral preparation; type: functional; settings: Trachea
Outline: (§1)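 Guinea pig tracheal spiral held under 1.0 g tension, equilibrated 90–120 min to maximal spontaneous tonus. One drug concentration per spiral, ≥3 trials per concentration. Relaxation was expressed as % of that produced by papaverine (10 µg/mL) in the same tissue. Concentrations are bath values in µg/mL; the 50%-relaxation concentration was obtained by regression.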

Rattus norvegicus [2] = assay: In vivo bronchodilator activity in methacholine (intravenous) induced bronchospasm in male Harlan-Sprague-Dawley rats when administered intraduodenally; type: functional
Rattus norvegicus [3] = assay: Antiallergic activity by passive cutaneous anaphylaxis test in ovalbumin sensitized male Harlan-Sprague-Dawley rats at 25 mg/kg oral dose (inactive); type: functional, organism-based; set-up: dose 25 mg/kg
Outline: (§2)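 Donor rats got egg albumin im (1 mg/rat) plus killed B. pertussis vaccine ip (2 × 10¹⁰ organisms/rat) and were bled 10–12 days later for IgE-rich antiserum. Recipient rats (100–150 g) were sensitized intradermally with 0.1 mL of 1:2.5 and 1:10 antiserum dilutions.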

Rattus norvegicus [4] = assay: In vivo bronchodilator activity in methacholine (intravenous) induced bronchospasm in male Harlan-Sprague-Dawley rats when administered intraduodenally; statistically significant inhibition of < 50% at thr stated dose; type: functional
Rattus norvegicus [5] = assay: Antiallergic activity by passive cutaneous anaphylaxis test in ovalbumin sensitized male Harlan-Sprague-Dawley rats administered perorally; type: functional; settings: po; outline: as §2
Rattus norvegicus [6] = assay: Antiallergic activity was evaluated by inhibition of allergen-induced bronchospasm in male Harlan-Wistar rats when administered intraduodenally 15 min prior to antigen challenge; type: functional; settings: intraduodenal
Rattus norvegicus [7] = assay: Antiallergic activity was evaluated by passive cutaneous anaphylaxis test in egg albumin sensitized male Harlan-Sprague-Dawley rats when administered perorally; type: functional; settings: po; outline: as §2
Cavia porcellus [8] = species: Cavia porcellus; assay: Evaluation of in vitro bronchodilator activity in isolated guinea pig tracheal spiral preparation; type: functional; settings: Trachea; outline: as §1
Rattus norvegicus [9] = assay: In vivo bronchodilator effect on (intravenous) methacholine-induced bronchospasm in male Harlan-Sprague-Dawley rats at 10 mg/kg intraduodenal dose (inactive); type: functional, organism-based; set-up: dose 10 mg/kg
Rattus norvegicus [10] = assay: Antiallergic activity by passive cutaneous anaphylaxis test in ovalbumin sensitized male Harlan-Sprague-Dawley rats administered orally; type: functional; settings: po; outline: as §2

SMILES | IC50 (Cavia porcellus [1]) [µg/mL] | ED50 (Rattus norvegicus [2]) [mg/kg] | also measured
Cn1cnc2c1C(=O)N1CCN=C1N2Cc1ccc(Cl)cc1 | 2.9 (≈ 9.18 µM) | 8.8 | ED50 (Rattus norvegicus [3]): inactive
CC(C)CN1C2=NCCN2C(=O)c2[nH]nnc21 | ~200 (≈ 854 µM) | – | ED50 (Rattus norvegicus [4]): > 30 mg/kg; ED50 (Rattus norvegicus [5]): > 30 mg/kg
Cc1nc2c([nH]1)N(Cc1ccc(Cl)cc1)C1=NCCN1C2=O | 5.3 (≈ 16.8 µM) | 1.3 | –
Oc1c2ncnc-2n(Cc2ccc(Cl)cc2)c2nccn12 | 4.1 (≈ 13.7 µM) | 8.1 | –
O=C1c2[nH]cnc2N(Cc2ccc(Cl)c(Cl)c2)C2=NCCN12 | 12.5 (≈ 37.2 µM) | – | –
C[C@H]1N=C2N(Cc3ccc(Cl)cc3)c3[nH]cnc3C(=O)N2[C@H]1C | 0.7 (≈ 2.12 µM) | 3 | ED50 (Rattus norvegicus [6]): 1.7 mg/kg; ED50 (Rattus norvegicus [7]): 28.5 mg/kg
Cn1c(N)nc2c1C(=O)N1CCN=C1N2Cc1ccc(Cl)cc1 | 4.8 (≈ 14.5 µM) | – | ED50 (Rattus norvegicus [4]): > 30 mg/kg
Cc1nc2c(n1C)C(=O)N1CCN=C1N2CC(C)C | 36.6 (≈ 140 µM) | – | –
CC(C)CN1C2=NC(C)CN2C(=O)c2[nH]cnc21 (configuration not stated) | 14 (≈ 56.6 µM) | – | ED50 (Rattus norvegicus [5]): > 30 mg/kg
O=C1c2[nH]cnc2N(Cc2ccccc2Cl)C2=NCCN12 | 49 (≈ 162 µM) | – | –
CCCCn1cnc2c1C(=O)N1CCN=C1N2Cc1ccc(Cl)cc1 | 15.5 (≈ 43.3 µM) | – | ED50 (Rattus norvegicus [4]): > 10 mg/kg
C[C@@H]1N=C2N(Cc3ccc(Cl)cc3)c3[nH]cnc3C(=O)N2[C@H]1C | 1.1 (≈ 3.34 µM) | 5 | ED50 (Rattus norvegicus [6]): 2.8 mg/kg; ED50 (Rattus norvegicus [7]): 35.5 mg/kg
CCc1nc2c([nH]1)N(CC(C)C)C1=NCCN1C2=O | 16.7 (≈ 63.9 µM) | – | –
CSC1=C2N=CN=C2N(Cc2ccc(Cl)cc2)C2=NCCN21 | – | > 30 | IC50 (Cavia porcellus [8]): 8.1 µg/mL (≈ 24.4 µM)
O=C1c2[nH]nnc2N(Cc2ccc(F)cc2)C2=NCCN12 | > 200 | – | ED50 (Rattus norvegicus [4]): > 10 mg/kg
Cn1c(Br)nc2c1C(=O)N1CCN=C1N2Cc1ccc(Cl)cc1 | – | – | IC50 (Cavia porcellus [8]): 3.9 µg/mL (≈ 9.88 µM); ED50 (Rattus norvegicus [9]): inactive
S=C1c2[nH]cnc2N(Cc2ccc(Cl)cc2)C2=NCCN12 | 5.1 (≈ 16 µM) | – | ED50 (Rattus norvegicus [4]): > 30 mg/kg
CC1(C)CN2C(=O)c3[nH]cnc3N(Cc3ccc(Cl)cc3)C2=N1 | 14.3 (≈ 43.4 µM) | – | ED50 (Rattus norvegicus [6]): 3 mg/kg; ED50 (Rattus norvegicus [10]): 35.3 mg/kg
O=C1c2[nH]cnc2N(CCc2ccc(Cl)cc2)C2=NCCN12 | 53 (≈ 168 µM) | – | ED50 (Rattus norvegicus [3]): inactive
Cc1nc2c([nH]1)C(=O)N1CCN=C1N2CC(C)C | 2.8 (≈ 11.3 µM) | – | ED50 (Rattus norvegicus [6]): 5.4 mg/kg
Cc1nc2c([nH]1)C(=O)N1CC(C)N=C1N2Cc1ccc(Cl)cc1 (configuration not stated) | 4.4 (≈ 13.3 µM) | 1 | ED50 (Rattus norvegicus [6]): 1.23 mg/kg; ED50 (Rattus norvegicus [7]): 30.2 mg/kg
